High-throughput results deposited in PubChem by The Scripps Research Institute Molecular Screening Center.
V1R ag counter: agonists of human V1a receptor, primary screen, counter-screen for OXTR agonist project, fluorescence, CHO-V1R cells; Fluo-8 calcium fluorescence, agonist mode; 0% DMSO, 100% 3 nM vasopressin; hit rate 0.25% among 320,000; activation, % at 3 µM; AID 2797, 2010; Vasopressin V1a receptor (Homo sapiens), P37288;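 active means activation above the mean activation of all tested compounds plus 3 SD, per screening run, cut at about 20% in these data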;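 further: signal is peak over basal fluorescence ratio across a 100 second FLIPR read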
Target sequence (P37288 whole entry, looked up): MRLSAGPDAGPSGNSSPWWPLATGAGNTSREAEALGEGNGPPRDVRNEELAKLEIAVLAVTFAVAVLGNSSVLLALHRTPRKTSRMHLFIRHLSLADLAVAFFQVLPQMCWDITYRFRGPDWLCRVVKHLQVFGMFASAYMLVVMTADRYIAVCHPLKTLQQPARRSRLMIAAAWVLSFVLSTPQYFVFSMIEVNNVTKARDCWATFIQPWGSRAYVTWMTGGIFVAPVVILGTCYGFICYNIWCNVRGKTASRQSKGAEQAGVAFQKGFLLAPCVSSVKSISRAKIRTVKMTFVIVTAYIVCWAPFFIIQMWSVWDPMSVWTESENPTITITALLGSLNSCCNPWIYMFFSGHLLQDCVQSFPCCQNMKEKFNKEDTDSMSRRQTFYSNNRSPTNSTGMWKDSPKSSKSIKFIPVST
OXTR agonist: human OXTR agonists, primary screen, fluorescence, CHO-OTR cells, Fluo-8 calcium; Fluo-8 calcium fluorescence; normalized: DMSO 0%, oxytocin 100%; activation, % at 3 µM; hit rate 0.32% among 320,000;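 active means activation above the mean of all tested compounds plus 3 SD, cutoff set per screening run, cut at about 20% in these data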;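 further: peak over basal fluorescence ratio from a 100 s FLIPR kinetic read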
CHO parental Ca: ATP-evoked calcium signal inhibitors, parental CHO, primary screen, counter-screen for OX1R antagonist project, cell-based, fluorescence, Fluo-8 calcium dye. parental CHO-K1, ATP-induced calcium, Fluo-8 fluorescence. inhibition, % at 5.6 µM. hit rate 0.63% among 330,000. AID 463079, 2010;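 active means inhibition above that plate's mean sample inhibition plus 3 SD, cut at about 26% in these data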
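Assay system: untransfected parental CHO cell line. Also added: ATP agonist challenge. Dosing: one dose, 5.6 µM nominal. Measured by: Fluo-8 fluorescence. Read-out: % inhibition. Benchmarks: ATP wells versus no-ATP DMSO wells. Repeats: no replicates.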
OX1R antag-1: OX1R (HCRTR1) antagonists, primary screen, fluorescence, CHO/OX1R cells, Fluo-8 calcium, orexin A. Orexin/Hypocretin receptor type 1 (Homo sapiens), O43613. Fluo-8 calcium fluorescence. inhibition, % at 5 µM. hit rate 0.43% among 330,000. AID 434989, 2010;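 active means inhibition above its plate's threshold, mean inhibition of all tested compounds on the plate plus 3 SD, cut at about 37% in these data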
OX1R antag-2: antagonists of human orexin 1 receptor (OX1R). hit rate 1.8% among 330,000. Orexin/Hypocretin receptor type 1 (Homo sapiens), O43613. inhibition, % at 6.6 µM. OX1R-expressing cells, FRET antagonist read-out; in the data active means inhibition mostly above about 38%, no sharp cut-off; inactive means mostly below about 40%
OXTR potentiate: human OXTR potentiators, primary screen, fluorescence, CHO-OTR cells, Fluo-8 calcium. activation, % at 3 µM. AID 2445, 2010. hit rate 0.061% among 320,000. Oxytocin receptor (Homo sapiens), P30559. Fluo-8 calcium fluorescence, potentiator mode; 0% = oxytocin EC15, 100% = EC100;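 active means activation above that plate's cutoff, the mean activation of tested compounds plus 3 SD, cut at about 6.6% in these data, passing the limit was not always enough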
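Measured by – Fluo-8 calcium dye fluorescence · Test system – human OTR in CHO cells · Dosing – one concentration, 3.0 µM compound · Controls – EC15 oxytocin alone as 0%, 75 nM oxytocin as 100% · Evaluation – normalized max/min fluorescence ratio, % activation · Timing – 6 min pre-incubation, 100 s read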
Each line names hits and unclear results; the compound was inactive in the other large screens. This is a sample that favours compounds with a hit; in the whole collection about 2.7% have one here.

CC1CCC(C(C)C)C(OC(=O)CSc2nccc(=O)[nH]2)C1 (centres undefined)	none
COc1ccc(-n2c(C)nc3c(cnn3-c3ccc(Cl)cc3)c2=O)cc1	CHO parental Ca 40
NC(=O)c1ccc[n+]([C@H]2O[C@@H](COP(=O)([O-])OP(=O)(O)OC[C@H]3O[C@@H](n4cnc5c(N)ncnc54)[C@H](O)[C@@H]3O)[C@H](O)[C@@H]2O)c1	V1R ag counter 69, OXTR agonist 51
CC(C)CCN1C(=O)c2cccc3c(N)ccc(c23)C1=O	V1R ag counter 170, OXTR agonist 128, CHO parental Ca 85, OX1R antag-1 91
Cc1cc(N2CCCC2)ccc1/C=C1\NC(=S)N(C)C1=O	V1R ag counter 49, OXTR agonist 54, CHO parental Ca 41, OX1R antag-1 48
CCOc1ccc(/C=C2\SC(=S)N(C)C2=O)cc1OC	none
O=c1cc(-c2ccc(O)c(O)c2)oc2cc(O)cc(O)c12	none
CCC(=O)c1ccc(OCc2ccc(C(=O)c3ccccc3)cc2)cc1	CHO parental Ca 65
CCCCn1c(N)c(N(CC(C)C)C(=O)CSC(C)C(=O)Nc2cc(C)on2)c(=O)[nH]c1=O (centres undefined)	none
Cc1cccc(NC(=O)COC(=O)CCc2c[nH]c3ccccc23)c1C	none
COc1cccc(CC(=O)OCC(=O)NNC(=O)c2ccc([N+](=O)[O-])cc2)c1	OX1R antag-2 59.9
CS(=O)(=O)N1CCC(Oc2ccccc2C(=O)N2CCNC(=O)C2)CC1	none
COc1ccc(CCC(=O)OCC(=O)Nc2sccc2C(N)=O)cc1OC	CHO parental Ca 47, OX1R antag-1 46, OX1R antag-2 36
Cc1noc(C)c1NC(=O)N(C)C[C@H]1Oc2ccc(NC(=O)C3CC3)cc2C(=O)N([C@H](C)CO)C[C@@H]1C	none
O=C(c1cc(COc2ccccc2)on1)N1CCCC(CN2CCOCC2)C1 (centres undefined)	none
Cc1ccc(C(=O)NCCCN2CCOCC2)c(Cl)c1	none
COc1ccc(NS(=O)(=O)c2cccc3nonc23)c(OC)c1	none
Cc1c(NC(=O)/C(C#N)=C/c2ccc(-c3ccc(Cl)c(Cl)c3)o2)c(=O)n(-c2ccccc2)n1C	none
Cc1csc(=O)n1CCC(=O)OCC(=O)c1c(N)n(CC(C)C)c(=O)n(C)c1=O	none
Cc1ccc2nc(-c3ccc(NC(=O)CN(c4ccccc4C)S(C)(=O)=O)cc3)sc2c1	none
O=C(COc1cc2oc(=O)cc(-c3ccccc3)c2cc1Cl)NCCN1CCOCC1	OX1R antag-2 49.0
COc1ccc(NC(=O)Nc2cccc3c2O[C@H](CN(C)C(=O)Nc2ccc(OC)cc2)[C@@H](C)CN([C@H](C)CO)C3=O)cc1	none
O=S(=O)(NCCC1=CCCCC1)c1ccc(OC(F)(F)F)cc1	none
Cc1ccc(C2C(C#N)=C(N)SC(N)=C2C#N)c(C)c1	V1R ag counter 21, OXTR agonist 20
CCN(CC(=O)Nc1ccc2c(c1)OCCO2)C(=O)c1ccc(C)c(S(=O)(=O)N2CCOCC2)c1	none
Cc1nnc(N/N=C/c2ccc(Br)cc2)n1N	none
Cc1nc(-c2ccc(S(=O)(=O)Oc3ccccc3Cl)s2)cs1	CHO parental Ca 57.5
CCN(CC)c1ccc(-n2cc3c(=O)n(C)c(=O)n(C)c3c2)cc1	OX1R antag-2 74
Cc1ccccc1-n1c2nc(=O)n(C)c(=O)c-2cc2ccccc21	OX1R antag-2 65
Cc1cc2cc(C(c3nnnn3Cc3ccccc3)N3CCc4ccccc43)c(=O)[nH]c2cc1C (centres undefined)	OX1R antag-2 46
CCc1ccccc1NC(=O)Cn1nc(C(F)(F)F)c2c1CCC2	none
O=C(CSc1nc(Cc2ccccc2)nc2ccccc12)c1ccc2c(c1)OCCO2	OX1R antag-2 41
CCCCNc1c(-c2ccc(SC(C)CC)c(OC)c2)nc2ccc(C)cn12 (centres undefined)	CHO parental Ca 44.4, OX1R antag-2 67.8
O=C(NCC1CCCN1S(=O)(=O)c1cccs1)C(=O)Nc1ccccc1 (centres undefined)	none
O=c1cc(CCl)nc2sc3ccccc3n12	none
COc1cc(S(=O)(=O)N2CCN(Cc3ccc4c(c3)OCO4)CC2)ccc1NC(C)=O	none
COc1ccc2nc(C)cc(SCC(=O)NNC(=O)COc3cccc4ccccc34)c2c1	OX1R antag-2 71.0
CCCNc1nc2nc3ccccn3c(=O)c2cc1C(=O)NCCN1CCOCC1	OX1R antag-2 52.5
CNS(=O)(=O)c1cc(-c2nnc(N3CCOCC3)c3ccccc23)ccc1C	none
CCOC(=O)c1c(C)[nH]c(C)c1S(=O)(=O)NCc1ccccc1C	OX1R antag-2 50
CCOC(=O)CSc1nc2c(c(-c3ccc(C)o3)c1C#N)CCCC2	CHO parental Ca 32.8
O=[N+]([O-])c1ccc(-c2nnc3n2CCCCC3)cc1	OX1R antag-2 32.2
O=C(NCc1ccc(F)cc1)c1ccc2c(c1)S(=O)(=O)c1ccccc1C2=O	none
Cc1cccnc1NC(=O)Nc1cccc2ccccc12	OX1R antag-2 45.0
COCC(C)NC(=O)c1nn(Cc2ccccc2)c(=O)c2ccccc12 (centres undefined)	OX1R antag-2 74
O=C(CSc1nnc(-c2c[nH]c3ccccc23)o1)N(Cc1ccccc1)c1ccc(F)cc1	OX1R antag-2 52
COc1ccc(NC(=O)c2cc3c(Cl)nc4ccccc4c3s2)cc1OC	OX1R antag-2 66
Cc1ccc(S(=O)(=O)Nc2cccnc2)cc1	none
CC(C)CN(C(=O)CCCOc1ccc(Cl)cc1Cl)c1c(N)n(Cc2ccccc2)c(=O)[nH]c1=O	OX1R antag-2 39
O=C(c1ccc([N+](=O)[O-])cc1)N1CCN(C(=O)c2cccnc2)CC1	OX1R antag-2 53.2
O=C(NC1=C(Nc2ccc(Cl)cc2)C(=O)c2ccccc2C1=O)c1ccccc1	none
COc1cc(CC(=O)Nc2sccc2C(N)=O)cc(OC)c1OC	none
CCc1ccc(/C=C2/Sc3ccccc3N(CC(=O)NCCCOC)C2=O)cc1	none
COC(=O)CSc1nc(-c2ccc(F)cc2)cc(C(F)(F)F)n1	none
Cc1c(NC(=O)COC(=O)C2=COCCO2)cccc1[N+](=O)[O-]	none
Cc1onc(-c2ccccc2)c1C(=O)Nc1nnc(C(C)C)s1	none
O=[N+]([O-])c1ccc(/C=[N+](\[O-])CCO)o1	OX1R antag-2 47
COC(=O)[C@H](C)NC(=O)NC1CCCc2ccccc21 (some centres undefined)	CHO parental Ca 36, OX1R antag-1 61
CCOC(=O)N1CCC(=NNc2ccc(S(N)(=O)=O)cc2[N+](=O)[O-])CC1	OX1R antag-2 59
COc1cc(/C=C/C(=O)NC(=O)c2ccccc2O)ccc1OC(C)=O	OX1R antag-2 66
